Test [1] is described as follows: Inhibition of hexa-His-tagged human soluble epoxide hydrolase N-terminal phosphatase domain expressed in Escherichia coli BL21(DE3) pre-incubated for 30 mins before FDP substrate addition by fluorescence based assay.
The species entered for test [2] is Homo sapiens. Kind of test: Induction of stabilization of hexa-His-tagged human soluble epoxide hydrolase N-terminal phosphatase domain expressed in Escherichia coli BL21(DE3) at 50 uM by differential scanning fluorimetry.
In test [3] the target is T1, Bifunctional epoxide hydrolase 2 (Homo sapiens) (UniProt P34913).
T1 sequence (whole entry): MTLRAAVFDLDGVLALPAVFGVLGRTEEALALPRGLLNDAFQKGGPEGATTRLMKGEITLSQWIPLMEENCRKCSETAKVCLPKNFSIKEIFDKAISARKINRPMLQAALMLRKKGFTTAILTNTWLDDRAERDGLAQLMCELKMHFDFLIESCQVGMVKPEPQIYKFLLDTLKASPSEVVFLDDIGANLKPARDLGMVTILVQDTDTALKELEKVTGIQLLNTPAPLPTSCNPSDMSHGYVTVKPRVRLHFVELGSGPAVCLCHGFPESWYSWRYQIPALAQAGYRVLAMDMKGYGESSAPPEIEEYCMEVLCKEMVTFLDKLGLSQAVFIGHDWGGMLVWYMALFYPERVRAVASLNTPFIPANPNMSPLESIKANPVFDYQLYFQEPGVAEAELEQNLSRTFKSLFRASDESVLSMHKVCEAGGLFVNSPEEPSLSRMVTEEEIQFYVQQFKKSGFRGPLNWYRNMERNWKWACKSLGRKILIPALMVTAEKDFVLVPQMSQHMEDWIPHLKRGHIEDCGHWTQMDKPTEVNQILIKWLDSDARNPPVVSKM
In words: Induction of stabilization of hexa-His-tagged human soluble epoxide hydrolase C-terminal hydrolase domain expressed in Escherichia coli BL21(DE3) at 50 uM by differential scanning fluorimetry.

In test [4] the target is T2, Bifunctional epoxide hydrolase 2 (Homo sapiens, UniProt P34913).
T2 sequence (P34913 whole entry): T1 sequence (whole entry)
In words: Inhibition of hexa-His-tagged human soluble epoxide hydrolase C-terminal hydrolase domain expressed in Escherichia coli BL21(DE3) pre-incubated for 30 mins before PHOME substrate addition by fluorescence based assay.

For test [5], the target named is T2, Bifunctional epoxide hydrolase 2. In words: Inhibition of phosphatase activity of full length human soluble epoxide hydrolase pre-incubated for 30 mins before FDP substrate addition by fluorescence based assay.
The species named for test [6] is Homo sapiens.
The target in test [7] is T2, Bifunctional epoxide hydrolase 2. Kind of test: Inhibition of hydrolase activity of full length human soluble epoxide hydrolase pre-incubated for 30 mins before PHOME substrate addition by fluorescence based assay. Put shortly: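 Hydrolase assay with 0.1 μM full-length enzyme in Bis-Tris pH 7 containing 0.1 mg/mL BSA and 0.01% Triton X-100. Reaction started with PHOME (50 μM final). Triplicates.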

Activity calls are given as the source filed them. No cut-off for these calls is given here. Some results are limits rather than exact numbers.

Regarding `O=C(O)c1ccccc1-c1nc(-c2ccc(Cl)c(Cl)c2)c(-c2ccccc2)o1`, half-maximal inhibition in test [1] (IC50) was put at 15000 nM.
Turning to `O=C(Nc1ccc(I)cc1)NC1CCCCC1`, the result in the test filed under Homo sapiens [2] was inactive. For the same compound, the outcome in test [3] was Active.
In test [1], `O=C(O)CCc1nc(-c2ccc(C(F)(F)F)cc2)c(-c2ccccc2)o1` had an IC50 of 33000 nM.
Consider `O=C(O)/C=C/c1nc(-c2ccc(Cl)c(Cl)c2)c(-c2ccccc2)o1`, for which the IC50 in test [1] is 510 nM.
For the compound `N#Cc1cccc(-c2oc(CCCC(=O)O)nc2-c2ccc(Cl)c(Cl)c2)c1`, in test [1], 120 nM corresponded to half-maximal inhibition (IC50).
As for `O=C(O)CCCc1nc(-c2ccc(Cl)c(Cl)c2)co1`, in test [1], the IC50 is over 50000 nM.
On the same count and under the same terms, the value for `O=C(O)CCc1nc(-c2ccc(Cl)cc2Cl)c(-c2ccccc2)o1` was 17000 nM; that for `COc1cccc(-c2oc(CCCC(=O)O)nc2-c2ccc(Cl)c(Cl)c2)c1` was 310 nM.
In test [1], `C#Cc1cccc(-c2oc(CCCC(=O)O)nc2-c2ccc(Cl)c(Cl)c2)c1` showed an IC50 of 140 nM.
Consider `N#Cc1ccc(-c2nc(CCC(=O)O)oc2-c2ccccc2)cc1`, for which the IC50 in test [1] came out at 44000 nM.
The same measure, in the same setting: the value for `O=C(O)CCc1nc(-c2ccccc2Cl)c(-c2ccccc2)o1` was 33000 nM.
Take `O=C(O)CCc1nc(-c2cc(Cl)cc(Cl)c2)c(-c2ccccc2)o1`: it took 9000 nM to reach half-maximal inhibition in test [1] (IC50).
Regarding `O=C(O)CCc1nc(-c2ccc(Cl)c(Cl)c2)c(-c2ccccc2)o1`, 120 nM corresponded to half-maximal inhibition in test [1] (IC50).
As for `O=C(O)CCCc1nc(-c2ccc(Cl)c(Cl)c2)c(-c2cccc(Cl)c2)o1`, the IC50 in test [1] turned out to be 230 nM.
Take `Cc1cccc(-c2oc(CCCC(=O)O)nc2-c2ccc(Cl)c(Cl)c2)c1`: inhibition in test [1] was half-maximal at 310 nM (IC50).
Consider `O=C(O)CCCc1nc(-c2ccc(Cl)c(Cl)c2)c(-c2cccnc2)o1`, for which, in test [1], the IC50 came to 4000 nM.
In the case of `O=C(O)CCCc1nc(-c2ccc(Cl)c(Cl)c2)c(-c2ccncc2)o1`, in test [1], the IC50 worked out at 20000 nM.
With `CC(=O)N[C@@H](CSC/C=C(\C)CC/C=C(\C)CCC=C(C)C)C(=O)O`, the IC50 is over 300000 nM in test [4], 2040 nM in test [5], 550 nM in test [1] and over 300000 nM in test [7]. Moreover, the ΔTm in the test filed under Homo sapiens [6] turned out to be 3.4 °C.
Compound `O=C(O)CCc1nc(-c2ccccc2F)c(-c2ccccc2)o1` showed an IC50 in test [1] of 40000 nM.
Still for that read-out and setting: the value for `O=C(O)CCCc1nc(-c2ccc(Cl)c(Cl)c2)c(-c2ccccc2F)o1` was 310 nM.
`O=C(O)c1cccc(-c2nc(-c3ccc(Cl)c(Cl)c3)c(-c3ccccc3)o2)c1`: half-maximal inhibition in test [1] (IC50) was put at 150 nM.
Same read-out and setting: the value for `O=C(O)CCCc1nc(-c2ccc(Cl)c(Cl)c2)c(-c2cccc(C(F)(F)F)c2)o1` was 410 nM; that for `O=C(O)CCCc1nc(-c2ccc(Cl)c(Cl)c2)c(-c2cc(F)ccc2F)o1` was 280 nM; that for `O=C(O)CCc1nc(-c2ccc(Cl)c(C(F)(F)F)c2)c(-c2ccccc2)o1` was 2000 nM.
In turn, `O=C(O)CCc1nc(-c2ccc(Cl)cc2)c(-c2ccccc2)o1` gave an IC50 in test [1] of 3000 nM.
On to `O=C(O)CCc1nc(-c2ccc(F)cc2)c(-c2ccccc2)o1`, for which, in test [1], the IC50 was 9000 nM.
In test [1], `COc1ccc(-c2nc(CCC(=O)O)oc2-c2ccccc2)cc1` returned an IC50 of 18000 nM.
In test [1], `N#Cc1cccc(-c2nc(CCC(=O)O)oc2-c2ccccc2)c1` returned an IC50 of 10000 nM.
For the compound `O=C(O)CCCc1nc(-c2ccc(Cl)c(Cl)c2)c(-c2cccc(F)c2)o1`, the IC50 in test [1] is 120 nM.
Same read-out and setting: the value for `O=C(O)CCc1nc(-c2cccc(F)c2)c(-c2ccccc2)o1` was 7000 nM.
In test [1], `O=C(O)CCCc1nc(-c2ccc(Cl)c(Cl)c2)c(Br)o1` yielded an IC50 of 3000 nM.
Consider `O=c1c2ccccc2[se]n1-c1ccccc1` [EBSELEN], for which the IC50 in test [4] came out at 110 nM; in test [5], 420 nM; in test [1], 290 nM; in test [7], 300 nM.
On to `O=C(O)c1ccc(-c2nc(-c3ccc(Cl)c(Cl)c3)c(-c3ccccc3)o2)cc1`, for which, in test [1], the IC50 was determined as 12000 nM.
